ChEMBL document CHEMBL1157378, “Role for cell density in antifungal drug resistance in Candida albicans biofilms” (2007)

Key:
Assay type in all cases: functional
Candida albicans [1] = test: Antimicrobial activity against Candida albicans FH1 at planktonic cell density of 10^3 cells/ml after 24 hrs by XTT assay; conditions: FH1, 24 h
Outline: (§1)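 YNB-grown yeast (50 mM glucose, room temperature, shaken, to ~2 x 10^8 cells/ml) washed into MOPS-buffered RPMI 1640 with L-glutamine and set to the stated density. Exposed to twofold serial drug dilutions (1,024 to 0.0313 µg/ml) at 37°C, 48 h (caspofungin 24 h), with drug-free controls. Read-out: XTT (0.5 g/liter) plus 1 µM menadione, formazan at 490 nm.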

Candida albicans [2] = test: Antimicrobial activity against Candida albicans SC5314 at planktonic cell density of 10^8 cells/ml after 24 hrs by XTT assay; conditions: SC5314, 24 h
Outline: (§2)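 Planktonic yeast grown in YNB with 50 mM glucose at room temperature with shaking, subcultured to about 2 x 10^8 cells/ml, then washed and resuspended in MOPS-buffered RPMI 1640 with L-glutamine at the stated density. 100 µl of cells was mixed with 100 µl of a twofold drug series (prepared at 1,024 to 0.0313 µg/ml) and incubated for 24 h at 37°C. Read-out was XTT with 1 µM menadione at 37°C, absorbance at 490 nm.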

Candida albicans [3] = test: Antimicrobial activity against Candida albicans GDH2346 dissociated biofilms at cell density of 10^8 cells/ml after 24 hrs by XTT assay; conditions: GDH2346, 24 h
Outline: (§3)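 Biofilms grown from 1 x 10^6 cells/ml in RPMI on polystyrene 96-well plates, 48 h at 37°C in a moist chamber, then washed and scraped into 100 µl RPMI. Cells used undiluted (about 2 x 10^8 cells/ml equivalent) or diluted to a low density set against an A600 standard curve. A twofold drug series was added for 24 h at 37°C. Read-out was XTT/menadione at 490 nm.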

Candida albicans [4] = test: Antimicrobial activity against Candida albicans GDH2346 intact biofilms after 24 hrs by XTT assay; conditions: GDH2346, 24 h
Outline: (§4)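 Intact biofilms formed from 1 x 10^6 cells/ml in RPMI in polystyrene microtiter wells, 48 h at 37°C in a moist chamber, then washed once and covered with 100 µl RPMI. A twofold drug series was added in the same well for 24 h at 37°C. Metabolic activity was read by XTT (0.5 g/liter, 1 µM menadione, up to 2 h) at 490 nm.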

Candida albicans [5] = test: Antimicrobial activity against Cdr1, Cdr2 and Mdr1 deficient Candida albicans DSY1050 at planktonic cell density of 10^8 cells/ml after 24 hrs by XTT assay; conditions: DSY1050, 24 h; outline: as §2
Candida albicans [6] = test: Antimicrobial activity against Chk1 deficient Candida albicans CHK21 at planktonic cell density of 10^8 cells/ml after 24 hrs by XTT assay; conditions: CHK21, 24 h; outline: as §2
Candida albicans [7] = test: Antimicrobial activity against Chk1 deficient Candida albicans CHK21 dissociated biofilms at cell density of 10^8 cells/ml after 24 hrs by XTT assay; conditions: CHK21, 24 h; outline: as §3
Candida albicans [8] = test: Antimicrobial activity against Candida albicans SC5314 dissociated biofilms at cell density of 10^3 cells/ml after 24 hrs by XTT assay; conditions: SC5314, 24 h
Outline: (§5)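 Polystyrene-well biofilms (48 h, 37°C) washed, then broken up in 100 µl RPMI by scraping and aspiration. Cells used undiluted (about 2 x 10^8 cells/ml equivalent) or adjusted by A600 against a hemacytometer-calibrated yeast standard curve. Drug exposure at 37°C for 48 h (caspofungin 24 h), then XTT/menadione read at 490 nm.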

Candida albicans [9] = test: Antimicrobial activity against Chk1 deficient Candida albicans CHK21 at planktonic cell density of 10^3 cells/ml after 24 hrs by XTT assay; conditions: CHK21, 24 h; outline: as §1
Candida albicans [10] = test: Antimicrobial activity against Candida albicans FH1 at planktonic cell density of 10^8 cells/ml after 24 hrs by XTT assay; conditions: FH1, 24 h; outline: as §2
Candida albicans [11] = test: Antimicrobial activity against Candida albicans SC5314 intact biofilms after 24 hrs by XTT assay; conditions: SC5314, 24 h; outline: as §4
Candida albicans [12] = test: Antimicrobial activity against Candida albicans FH1 dissociated biofilms at cell density of 10^3 cells/ml after 24 hrs by XTT assay; conditions: FH1, 24 h; outline: as §5
Candida albicans [13] = test: Antimicrobial activity against fluconazole-resistant Candida albicans FH5 dissociated biofilms at cell density of 10^8 cells/ml after 24 hrs by XTT assay; conditions: FH5, 24 h; outline: as §5
Candida albicans [14] = test: Antimicrobial activity against Chk1 deficient Candida albicans CHK21 intact biofilms after 24 hrs by XTT assay; conditions: CHK21, 24 h; outline: as §4
Candida albicans [15] = test: Antimicrobial activity against Candida albicans GDH2346 dissociated biofilms at cell density of 10^3 cells/ml after 24 hrs by XTT assay; conditions: GDH2346, 24 h; outline: as §3
Candida albicans [16] = test: Antimicrobial activity against fluconazole-resistant Candida albicans FH5 at planktonic cell density of 10^3 cells/ml after 24 hrs by XTT assay; conditions: FH5, 24 h; outline: as §1
Candida albicans [17] = test: Antimicrobial activity against Candida albicans FH1 intact biofilms after 24 hrs by XTT assay; conditions: FH1, 24 h; outline: as §4
Candida albicans [18] = test: Antimicrobial activity against fluconazole-resistant Candida albicans FH5 intact biofilms after 24 hrs by XTT assay; conditions: FH5, 24 h
Outline: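 Biofilm seeded at 1 x 10^6 cells/ml in RPMI in polystyrene microtiter wells and grown 48 h at 37°C in a moist chamber. Washed once and drug added to the same well (twofold dilutions, 1,024 to 0.0313 µg/ml) for 48 h at 37°C (caspofungin 24 h). Read-out: XTT/menadione reduction at 490 nm.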

Candida albicans [19] = test: Antimicrobial activity against Candida albicans FH1 dissociated biofilms at cell density of 10^8 cells/ml after 24 hrs by XTT assay; conditions: FH1, 24 h; outline: as §3
Candida albicans [20] = test: Antimicrobial activity against fluconazole-resistant Candida albicans FH5 at planktonic cell density of 10^8 cells/ml after 24 hrs by XTT assay; conditions: FH5, 24 h; outline: as §1
Candida albicans [21] = test: Antimicrobial activity against Candida albicans SC5314 at planktonic cell density of 10^3 cells/ml after 24 hrs by XTT assay; conditions: SC5314, 24 h; outline: as §2
Candida albicans [22] = test: Antimicrobial activity against Cdr1, Cdr2 and Mdr1 deficient Candida albicans DSY1050 dissociated biofilms at cell density of 10^3 cells/ml after 24 hrs by XTT assay; conditions: DSY1050, 24 h; outline: as §3
Candida albicans [23] = test: Antimicrobial activity against Chk1 deficient Candida albicans CHK21 dissociated biofilms at cell density of 10^3 cells/ml after 24 hrs by XTT assay; conditions: CHK21, 24 h; outline: as §5
Candida albicans [24] = test: Antimicrobial activity against Cdr1, Cdr2 and Mdr1 deficient Candida albicans DSY1050 dissociated biofilms at cell density of 10^8 cells/ml after 24 hrs by XTT assay; conditions: DSY1050, 24 h; outline: as §3
Candida albicans [25] = test: Antimicrobial activity against Cdr1, Cdr2 and Mdr1 deficient Candida albicans DSY1050 intact biofilms after 24 hrs by XTT assay; conditions: DSY1050, 24 h; outline: as §4
Candida albicans [26] = test: Antimicrobial activity against Candida albicans SC5314 dissociated biofilms at cell density of 10^8 cells/ml after 24 hrs by XTT assay; conditions: SC5314, 24 h; outline: as §3
Candida albicans [27] = test: Antimicrobial activity against Candida albicans GDH2346 at planktonic cell density of 10^3 cells/ml after 24 hrs by XTT assay; conditions: GDH2346, 24 h; outline: as §2
Candida albicans [28] = test: Antimicrobial activity against Cdr1, Cdr2 and Mdr1 deficient Candida albicans DSY1050 at planktonic cell density of 10^3 cells/ml after 24 hrs by XTT assay; conditions: DSY1050, 24 h; outline: as §2
Candida albicans [29] = test: Antimicrobial activity against Candida albicans GDH2346 at planktonic cell density of 10^8 cells/ml after 24 hrs by XTT assay; conditions: GDH2346, 24 h; outline: as §2
Candida albicans [30] = test: Antimicrobial activity against fluconazole-resistant Candida albicans FH5 dissociated biofilms at cell density of 10^3 cells/ml after 24 hrs by XTT assay; conditions: FH5, 24 h; outline: as §5

Measured: MIC80

CC[C@H](C)C[C@H](C)CCCCCCCCC(=O)N[C@H]1C[C@@H](O)[C@@H](NCCN)NC(=O)[C@@H]2[C@@H](O)CCN2C(=O)[C@H]([C@H](O)CCN)NC(=O)[C@H]([C@H](O)[C@@H](O)c2ccc(O)cc2)NC(=O)[C@@H]2C[C@@H](O)CN2C(=O)[C@H]([C@@H](C)O)NC1=O [CASPOFUNGIN]
> 32 µg/mL: Candida albicans [2] | Candida albicans [3] | Candida albicans [4] | Candida albicans [5] | Candida albicans [6] | Candida albicans [7] | Candida albicans [10] | Candida albicans [11] | Candida albicans [13] | Candida albicans [14] | Candida albicans [17] | Candida albicans [18] | Candida albicans [19] | Candida albicans [20] | Candida albicans [24] | Candida albicans [25] | Candida albicans [26] | Candida albicans [29]
0.125 µg/mL: Candida albicans [27]
0.25 µg/mL: Candida albicans [15] | Candida albicans [21] | Candida albicans [22] | Candida albicans [28]
0.5 µg/mL: Candida albicans [1] | Candida albicans [8] | Candida albicans [9] | Candida albicans [12] | Candida albicans [16] | Candida albicans [23] | Candida albicans [30]
